ChEMBL document CHEMBL2202972, “Synthesis and biological evaluation of 2-substituted-4-(3',4',5'-trimethoxyphenyl)-5-aryl thiazoles as anticancer agents” (Bioorg Med Chem, 2012)
Activity calls are given as the source filed them. The calls are words filed in the database; no cut-off is given here.

Key:
A549 = test: Resistance ratio of IC50 for human taxol-resistant A549-T12 cells expressing tubulin mutant gene to IC50 for human A549 cells; format: functional
CCRF-CEM [1] = test: Resistance ratio of IC50 for human vinblastine-resistant CEM/VBL100 cells overexpressing P-glycoprotein to IC50 for human CEM cells; format: functional
LoVo [2] = test: Resistance ratio of IC50 for human doxorubicin-resistant LoVo/DX cells overexpressing P-glycoprotein to IC50 for human LoVo cells; format: functional
HeLa [3] = test: Downregulation of Xiap expression in human HeLa cells at 250 to 500 nM after 24 hrs by Western blot analysis; format: functional, cell-based
In short: (§1)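 HeLa cells treated for 24 or 48 h, washed twice with ice-cold PBS and lysed on ice 30 min; lysates spun at 15000 ×g, 4 °C. Protein (20 μg) resolved by SDS–PAGE on 7.5–15% gels and blotted to PVDF. Specific primary antibodies for 2 h at room temperature, then peroxidase secondary for 60 min, ECL detection. Membranes stripped and reprobed for β-actin as loading control.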

HeLa [4] = test: Downregulation of Mcl-1 expression in human HeLa cells at 250 to 500 nM after 24 hrs by Western blot analysis; format: functional, cell-based; in short: as §1
HeLa [5] = test: Effect on Bax expression in human HeLa cells at 250 to 500 nM after 24 to 48 hrs by Western blot analysis; format: functional, cell-based; in short: as §1
HeLa [6] = test: Downregulation of Bcl-2 expression in human HeLa cells at 250 to 500 nM after 24 to 48 hrs by Western blot analysis; format: functional, cell-based; in short: as §1
HeLa [7] = test: Induction of apoptosis in human HeLa cells assessed as appearance of cleaved caspase-8 protein at 250 to 500 nM after 24 to 48 hrs by Western blot analysis; format: functional, cell-based; in short: as §1
HeLa [8] = test: Induction of apoptosis in human HeLa cells assessed as disappearance of uncleaved caspase-2 protein at 250 to 500 nM after 24 to 48 hrs by Western blot analysis; format: functional, cell-based; in short: as §1
HeLa [9] = test: Induction of apoptosis in human HeLa cells assessed as ROS production; format: functional, cell-based
HeLa [10] = test: Induction of apoptosis in human HeLa cells assessed as mitochondrial polarization; format: functional, cell-based
HeLa [11] = test: Induction of apoptosis in human HeLa cells assessed as effect on caspase-9 activation at 250 to 500 nM after 24 to 48 hrs by Western blot analysis; format: functional, cell-based; in short: as §1
HeLa [12] = test: Induction of apoptosis in human HeLa cells assessed as increase in caspase-3-mediated PARP cleavage at 250 to 500 nM after 24 to 48 hrs by Western blot analysis; format: functional, cell-based; in short: as §1
HeLa [13] = test: Induction of apoptosis in human HeLa cells assessed as caspase-3 activation at 250 to 500 nM after 24 to 48 hrs by Western blot analysis; format: functional, cell-based; in short: as §1
HeLa [14] = test: Induction of apoptosis in human HeLa cells at 500 nM after 24 to 48 hrs by Annexin V-FITC/propidium iodide staining based biparametric cytofluorimetric analysis; format: functional, cell-based
In short: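 HeLa cells treated at 250 or 500 nM for 24 or 48 h, then labelled with annexin-V-FITC (phosphatidylserine) plus propidium iodide. Red and green fluorescence measured by biparametric flow cytometry. Mean ± SEM of three independent experiments.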

HeLa [15] = test: Effect on cyclin B expression in human HeLa cells at 250 to 500 nM after 24 hrs by Western blot analysis; format: functional, cell-based; in short: as §1
[16] = target: T1, M-phase inducer phosphatase 3 (Homo sapiens) (UniProt P30307); test: Induction of cdc25C phosphorylation in human HeLa cells assessed as cdc2 kinase dephosphorylation at Tyr15 in human HeLa cells at 250 to 500 nM after 24 to 48 hrs by Western blot analysis; format: cell-based; in short: as §1
T1 sequence (whole entry): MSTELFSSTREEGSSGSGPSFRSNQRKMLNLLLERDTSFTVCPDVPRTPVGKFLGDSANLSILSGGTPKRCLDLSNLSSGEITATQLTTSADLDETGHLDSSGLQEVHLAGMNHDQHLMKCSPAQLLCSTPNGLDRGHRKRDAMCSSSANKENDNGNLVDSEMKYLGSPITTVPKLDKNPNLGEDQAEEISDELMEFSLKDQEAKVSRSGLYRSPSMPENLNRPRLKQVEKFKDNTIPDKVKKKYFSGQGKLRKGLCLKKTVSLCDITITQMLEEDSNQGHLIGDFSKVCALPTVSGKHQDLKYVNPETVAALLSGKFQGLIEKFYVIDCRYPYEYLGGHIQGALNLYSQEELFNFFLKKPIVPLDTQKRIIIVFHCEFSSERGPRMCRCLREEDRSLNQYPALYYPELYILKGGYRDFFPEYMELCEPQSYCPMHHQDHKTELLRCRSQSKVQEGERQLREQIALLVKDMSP

[17] = target: T1, M-phase inducer phosphatase 3 (Homo sapiens); test: Induction of cdc25C phosphorylation in human HeLa cells at 250 to 500 nM after 24 to 48 hrs by Western blot analysis; format: cell-based; in short: as §1
Jurkat [18] = test: Cell cycle arrest in human Jurkat cells assessed as accumulation of cells at G2/M phase at 125 nM after 24 hrs by propidium iodide staining based flow cytometric analysis; format: functional
In short: (§2)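 HeLa or Jurkat cells (5 × 10⁵, exponential growth) treated 24 h with 31–500 nM compound. Cells fixed in ice-cold 70% ethanol, treated with lysis buffer containing RNase A and 0.1% Triton X-100, then stained with propidium iodide. DNA content measured by flow cytometry to give phase distribution. Mean ± SEM of three independent experiments.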

HeLa [19] = test: Cell cycle arrest in human HeLa cells assessed as accumulation of cells at G2/M phase at 125 nM after 24 hrs by propidium iodide staining based flow cytometric analysis; format: functional; in short: as §2
Bos taurus = organism: Bos taurus; test: Displacement of [3H]colchicine from tubulin in bovine brain at 5 uM DEAE-cellulose filter method
[20] = Inhibition of bovine brain tubulin polymerization preincubated for 15 mins by turbidimetric analysis; parameters: species or system Bos taurus
In short: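 Bovine brain tubulin (10 μM) in glutamate buffer preincubated with varying compound concentrations for 15 min at 30 °C, then chilled to 0 °C. GTP 0.4 mM added and mixtures warmed to 30 °C in a spectrophotometer; assembly followed by turbidity at 350 nm.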

[21] = Antiproliferative activity against human taxol-resistant A549-T12 cells expressing tubulin mutant gene after 72 hrs by MTT assay; format: functional, cell-based; details: A549, 72 h
In short: (§3)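 Resistant sublines cultured under selection: LoVo^Doxo (doxorubicin-resistant LoVo subclone) in complete Ham's F12 with doxorubicin 0.1 μg/mL; A549-T12 in complete DMEM with taxol 12 nM. Seeded at 8 × 10³ per well, 18 h preincubation, then 72 h compound exposure at 37 °C. MTT read-out.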

[22] = Antiproliferative activity against human vinblastine-resistant CEM/VBL100 cells overexpressing P-glycoprotein after 72 hrs by MTT assay; format: functional, cell-based; details: CEM/VBL100, 72 h
CCRF-CEM [23] = test: Antiproliferative activity against human CEM cells after 72 hrs by MTT assay; format: functional, cell-based
[24] = Antiproliferative activity against human doxorubicin-resistant LoVo/DX cells overexpressing P-glycoprotein after 72 hrs by MTT assay; format: functional, cell-based; in short: as §3
LoVo [25] = test: Antiproliferative activity against human LoVo cells after 72 hrs by MTT assay; format: functional, cell-based
In short: (§4)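 Cells seeded at 8 × 10³ per well and incubated 18 h at 37 °C, 5% CO₂, then exposed to a range of compound concentrations for 72 h at 37 °C. Jurkat and HL-60 were grown in RPMI-1640, the others in DMEM, with penicillin, streptomycin and 10% FBS. DMSO stocks (10 mM); DMSO ≤0.25% final. Viability by MTT. […] Mean ± SE of ≥3 independent experiments.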

[26] = Growth inhibition of human resting PBL after 72 hrs by MTT assay; format: cell-based; details: resting peripheral blood lymphocytes (PBL)
PBL = test: Growth inhibition of PHA-stimulated human PBL after 72 hrs by MTT assay; format: functional
HT-29 = test: Antiproliferative activity against human HT-29 cells after 72 hrs by MTT assay; format: functional, cell-based; details: HT-29, 72 h
Jurkat [27] = test: Antiproliferative activity against human Jurkat cells after 72 hrs by MTT assay; format: functional, cell-based; in short: as §4
MCF7 = test: Antiproliferative activity against human MCF7 cells after 72 hrs by MTT assay; format: functional, cell-based; details: MCF7, 72 h
HL-60 = test: Antiproliferative activity against human HL60 cells after 72 hrs by MTT assay; format: functional, cell-based; details: HL-60, 72 h
HeLa [28] = test: Antiproliferative activity against human HeLa cells after 72 hrs by MTT assay; format: functional, cell-based
HeLa [29] = test: Induction of survivin phosphorylation at Thr34 in human HeLa cells at 250 to 500 nM after 24 to 48 hrs by Western blot analysis

SMILES: COc1cc(-c2nc(C)sc2-c2ccc3ccccc3c2)cc(OC)c1OC
- Ratio IC50 (A549): 1
- Ratio IC50 (CCRF-CEM [1]): 1.4
- Ratio IC50 (LoVo [2]): 2.1
- Activity (HeLa [3]): Active
- Activity (HeLa [4]): Active
- Activity (HeLa [5]): inactive
- Activity (HeLa [6]): Active
- Activity (HeLa [7]): Active
- Activity (HeLa [8]): Active
- Activity (HeLa [9]): Active
- Activity (HeLa [10]): Active
- Activity (HeLa [11]): inactive
- Activity (HeLa [12]): Active
- Activity (HeLa [13]): Active
- Activity (HeLa [14]): Active
- Activity (HeLa [15]): inactive
- Activity [16]: Active
- Activity [17]: Active
- Activity (Jurkat [18]): Active
- Activity (HeLa [19]): Active
- inhibition (Bos taurus): 66%
- IC50 [20]: 1100 nM
- IC50 [21]: 121 nM
- IC50 [22]: 88 nM
- IC50 (CCRF-CEM [23]): 61 nM
- IC50 [24]: 150 nM
- IC50 (LoVo [25]): 72 nM
- GI50 at 72 h [26]: 1270 nM
- GI50 (PBL): 285 nM
- IC50 (HT-29): 702 nM
- IC50 (Jurkat [27]): 48.6 nM
- IC50 (MCF7): 33.4 nM
- IC50 (HL-60): 205 nM
- IC50 (HeLa [28]): 82.1 nM
- Activity (HeLa [29]): Active
